Screens as filed in PubChem.
CAL PDZ FP-1 = human CAL PDZ-peptide interaction inhibition; Q9HD26; purified CAL PDZ, TMR-peptide fluorescence polarization, 1 h; inhibition, % at 20 µM; actives 0.02% (n = 330,000); AID 504414;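 active = highest replicate inhibition of at least 40%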
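material = purified tagged CAL PDZ domain construct (CerCALP) | compound dosing = 20 µM, one dose | times = 1 h at RT | measured by = fluorescence polarization from S- and P-plane intensities, G-factor corrected | read-out = inhibition from polarization loss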
cardiac RTF act = increases calcium sensitivity of human cardiac regulated thin filaments; P19429+P45379; IANBD-labeled TnC RTF fluorescence at EC20 calcium; 0% EC20 calcium, 100% full calcium; activation, % at 7.2 µM; actives 0.24% (n = 340,000);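 active = activation above the mean over all tested compounds plus 3 SD, cut at about 30% in these data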;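 also: rise in fluorescence read as greater calcium sensitivity of cardiac thin filaments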
LANA DNA inh = KSHV C-LANA DNA binding inhibition. actives 0.078% (n = 340,000). MBP-C-LANA/FAM-LBS DNA binding, fluorescence polarization. inhibition, % at 9 µM;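 active = highest replicate inhibition at or above 60% at 9 µM, even if other replicates fall short; inactive = all replicates below 60% inhibition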
Keap1 Nrf2 FP = Keap1-Nrf2 (human) interaction inhibition. Q14145. Keap1 Kelch-Nrf2 peptide fluorescence polarization, 1536-well. inhibition, % at 9.4 µM. actives 0.15% (n = 340,000). AID 504523; in the data active = inhibition above about 12%;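 also: human Keap1 Kelch domain with fluorescein labeled Nrf2 9mer peptide probe; higher means more block of Keap1 binding to Nrf2 peptide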
Target sequence (Q14145 whole entry, looked up, the tested form may be a part): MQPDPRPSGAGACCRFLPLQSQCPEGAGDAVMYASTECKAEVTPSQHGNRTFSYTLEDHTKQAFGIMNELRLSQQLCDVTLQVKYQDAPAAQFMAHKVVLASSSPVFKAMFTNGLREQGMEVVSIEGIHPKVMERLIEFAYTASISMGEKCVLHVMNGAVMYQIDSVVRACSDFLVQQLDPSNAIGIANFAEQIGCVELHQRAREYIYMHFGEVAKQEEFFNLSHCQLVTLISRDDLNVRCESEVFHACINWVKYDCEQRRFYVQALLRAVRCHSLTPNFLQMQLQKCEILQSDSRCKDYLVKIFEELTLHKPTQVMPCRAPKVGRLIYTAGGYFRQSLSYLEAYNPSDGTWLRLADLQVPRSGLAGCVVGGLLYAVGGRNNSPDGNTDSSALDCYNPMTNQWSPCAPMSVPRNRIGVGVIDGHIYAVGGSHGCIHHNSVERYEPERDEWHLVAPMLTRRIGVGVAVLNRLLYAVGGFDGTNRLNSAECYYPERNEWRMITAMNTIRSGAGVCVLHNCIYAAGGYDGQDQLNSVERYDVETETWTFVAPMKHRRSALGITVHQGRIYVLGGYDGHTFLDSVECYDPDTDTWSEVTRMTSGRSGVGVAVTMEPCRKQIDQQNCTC
Cardiac RTF inh = cardiac RTF calcium desensitization; inhibition, % at 7.15 µM; P19429+P45379; actives 0.12% (n = 340,000); IANBD-labeled cardiac RTF, Ca2+ fluorescence;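 active = inhibition above the mean inhibition of all tested compounds plus 3 SD, cut at about 17% in these data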;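 also: assay run at fixed EC70 calcium of 1.6 mM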
CAL PDZ FP-2 = inhibitors of human CAL PDZ peptide binding. Q9HD26. purified CAL PDZ, TMR-peptide fluorescence polarization, 1 h. inhibition, % at 24.9 µM. actives 0.92% (n = 300,000). AID 602252;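 active = mean inhibition of at least 30% with at least half of replicates also reaching 30%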
Each line names hits and unclear results; the compound was inactive in the other large screens. Shown are actives, neighbours in structure and some others; about 1.3% of the full set was active somewhere.

O=C(NC(=S)NN1CCOCC1)c1cc(Br)ccc1Cl	none (no result: CAL PDZ FP-2)
Cc1ccc(-c2nc(N)n(C(=O)c3cccs3)n2)cc1	CAL PDZ FP-2 83
O=C1c2cccc3c(N4CCCCC4)ccc(c23)C(=O)N1c1ccc(O)cc1	cardiac RTF act 115, Keap1 Nrf2 FP inconclusive
O=C1C=C(c2ccccc2)OC(c2ccccc2)O1 (centres undefined)	CAL PDZ FP-2 47
CSc1cc(CS(=O)(=O)c2ccccc2)nc(-c2ccccc2)n1	CAL PDZ FP-2 79
COc1cccc(OCCOc2ccc(/C=C3\C(=N)N4N=C(S(C)(=O)=O)SC4=NC3=O)cc2OC)c1	CAL PDZ FP-2 55
Cn1c(=O)c2nc(-c3ccccc3)c(-c3ccccc3)nc2n(C)c1=O	CAL PDZ FP-2 66
CN(C)S(=O)(=O)c1ccc2c(c1)/C(=C/c1cc3c([nH]1)CCCC3)C(=O)N2	cardiac RTF act 61
COc1ccc(C(=O)NCCS(=O)(=O)N2CCCC2)cc1	none
COc1c(Cl)cc(C(=O)NN)cc1Cl	none
Cc1cccc(-c2nc(N)nc(N)n2)c1	CAL PDZ FP-2 33.8
O=C(CSc1nnc(CNC(=O)c2ccccc2F)o1)NCc1ccco1	CAL PDZ FP-2 62
CC1CCN(CCCNC(=O)c2ccc3c(=O)n(Cc4ccc(Cl)cc4)c(=S)[nH]c3c2)CC1	CAL PDZ FP-1 66
Cc1nn(Cc2ccccc2)c(Cl)c1C(=O)NCc1ccco1	CAL PDZ FP-2 59
Cc1ccc(-c2cc(C(=O)N(C)CC(=O)Nc3ccccc3Br)c3ccccc3n2)o1	none
O=C(CN1C(=O)c2ccccc2C1=O)Nc1cc(C(=O)O)cc(C(=O)O)c1	none
CCOC(=O)Cn1c(=O)c(-c2ccccc2N)nc2ccccc21	none (no result: CAL PDZ FP-2)
CC(Oc1ccc(Cl)cc1C(N)=O)C(=O)N1CCc2ccccc21 (centres undefined)	CAL PDZ FP-2 72.9
CN(C)CCCN(C(=O)c1ccc(S(=O)(=O)N(C)Cc2ccccc2)cc1)c1nc2cc3c(cc2s1)OCO3	CAL PDZ FP-2 42
CCN(CC)S(=O)(=O)c1cccc(NC(=O)CN2C(=O)NC3(CCC(C)CC3)C2=O)c1 (centres undefined)	none
Cc1ccc2c(c1)N(C(=O)CCC(=O)NCc1cccc(Cl)c1)CC(C)O2 (centres undefined)	none (no result: CAL PDZ FP-2)
COc1ccc2oc(=O)c(C(=O)NCCc3ccc(OC)c(OC)c3)cc2c1	none
Cc1ccc(C)c(S(=O)(=O)N2CCCC2CNC(=O)C(=O)NCCN2CCOCC2)c1 (centres undefined)	none
O=C(c1coc(=O)c(Br)c1)N1CCCc2ccccc21	LANA DNA inh 76.9
COc1ccc(C(=O)Nc2ccc(Cl)cc2F)cc1S(=O)(=O)N1CCCC1	none (no result: CAL PDZ FP-2)
Cc1ccc(OCC(=O)N2CCN(C(=O)c3cccs3)CC2)cc1	CAL PDZ FP-2 46 (no result: CAL PDZ FP-1)
N#CC1=C(N)SC(N)=C(C#N)C1c1ccnc2ccccc12	none (no result: CAL PDZ FP-1)
Cc1cccc(C)c1N(CC(=O)N1CCOCC1)S(C)(=O)=O	CAL PDZ FP-2 44 (no result: CAL PDZ FP-1)
COc1ccc(C2C(C(=O)c3cccs3)=C(O)C(=O)N2c2nnc(C)s2)cc1OC (centres undefined)	cardiac RTF act 80.1, Keap1 Nrf2 FP inconclusive
NC(=O)Cn1cc(/C=N\NS(=O)(=O)c2ccc(F)cc2)c2ccccc21	CAL PDZ FP-2 35.0
CCN(CC)c1ccc(/C=C/C(=O)C2C(=O)C=C(C)OC2=O)cc1 (centres undefined)	cardiac RTF act 128.4
Cc1nonc1NC(=O)CSc1nnc(-c2ccoc2C)n1CC(C)C	CAL PDZ FP-2 176.5 (no result: CAL PDZ FP-1)
CN(C)/C=C/c1[nH]c(=O)[nH]c(=O)c1[N+](=O)[O-]	CAL PDZ FP-2 77
CCN1CCN(c2oc(-c3ccccc3)nc2S(=O)(=O)c2ccc(C)cc2)CC1	none
O=CNc1c(Br)cc2c(c1Br)Cc1cc(Br)ccc1-2	none
Nc1ncc2c(n1)CCN(c1ccc([N+](=O)[O-])cc1)C2	none
CCn1nnc2cc(C(=O)OCC(=O)N(C)Cc3cccc(F)c3)ccc21	none
CCNC(=S)NNC(=O)CC(C)C	CAL PDZ FP-2 36
CCOC(=O)Cn1c(=O)c(-c2cc(Br)ccc2N)nc2ccccc21	cardiac RTF act 44
O=C(C1CC(=O)N(c2ccccc2F)C1)N1CCOCC1 (centres undefined)	none
CCCOc1ccc(CNC(=O)c2ccc3nc(N4CCOCC4)sc3c2)cc1	none (no result: CAL PDZ FP-2)
COc1ccc(OC)c(S(=O)(=O)Nc2c(C)n(C)n(-c3ccccc3)c2=O)c1	CAL PDZ FP-2 74.4
CCN1C(=O)/C(=C\C=C\c2ccccc2[N+](=O)[O-])SC1=S	none (no result: CAL PDZ FP-1)
COC(=O)/C=C/COc1ccccc1[N+](=O)[O-]	CAL PDZ FP-2 35
COc1cc(NC(=O)CN(C)CCOc2ccccc2)c(C)cc1[N+](=O)[O-]	CAL PDZ FP-2 42
CCOC(=O)C1=C(CC)Nc2ccccc2N/C1=N\S(=O)(=O)c1cccc(C(C)=O)c1	CAL PDZ FP-2 55.1
O=C(NCC(=O)N1CCN(Cc2ccccc2)CC1)c1ccc(Br)cc1	CAL PDZ FP-2 41
Cc1cccc(N(Cc2ccccc2)C(=O)CSC(C)C(=O)Nc2cc(C)on2)c1 (centres undefined)	none
CN(C)NC(=S)Nc1ccc(Cl)cc1	none
CC(=O)Nc1ccc(NC(=O)C(C)OC(=O)c2cc(S(=O)(=O)N3CCOCC3)ccc2Cl)cc1 (centres undefined)	none
C[C@@H](C(=O)N=c1sc2ccccc2n1C)N1C(=O)C2CC=CCC2C1=O (some centres undefined)	none
CCC(C(=O)Nc1ccccc1)c1ccccc1 (centres undefined)	none
Cc1cnn(CCC(=O)NNC(=S)NCC(C)C)c1	none
C[C@H](/C=C/[C@@]1(O)[C@H](C)C[C@H](O)CC1(C)C)O[C@@H]1O[C@H](CO)[C@@H](O)[C@H](O)[C@H]1O	none
O=C(Nc1ccc(F)cc1F)c1ccc(S(=O)(=O)NCc2ccco2)cc1	CAL PDZ FP-2 47.7
CCOC(=O)Cn1c2ccccc2c2nc3ccccc3nc21	CAL PDZ FP-2 42
O=C(NC(Cc1ccccc1)C(=O)O)/C(=C/c1ccccc1)NC(=O)c1ccco1 (centres undefined)	CAL PDZ FP-2 63.1
CCOC(=O)c1c(C)[nH]c(C)c1S(=O)(=O)N(C)CC(=O)Nc1cccc(F)c1	CAL PDZ FP-2 34
O=C1c2cccc3cccc(c23)C(=O)N1c1ccc(O)cc1	none
N/C(=N\c1nc2c(c(=O)[nH]1)CCC2)Nc1ccccc1C(F)(F)F	Cardiac RTF inh 17
O=S(=O)(c1ccc(-n2cnnn2)cc1)N1CCN(c2ccccc2F)CC1	none
Cc1ccc(C)n1/N=C1/NC(=O)CS1	LANA DNA inh 87.4
COc1ccc(NS(=O)(=O)c2ccc3oc(=S)[nH]c3c2)cc1	CAL PDZ FP-2 31
O=C(NCc1cccs1)C1CCCN1S(=O)(=O)c1ccccc1F (centres undefined)	CAL PDZ FP-2 86.0 (no result: CAL PDZ FP-1)
